Reference: ChEMBL document CHEMBL1154100, “Tetrahydroisoquinolines as dopaminergic ligands: 1-Butyl-7-chloro-6-hydroxy-tetrahydroisoquinoline, a new compound with antidepressant-like activity in mice” (Bioorg Med Chem, 2009)
Blank lines part the entries; values can stand above or below the compound they belong to. The source made the active and inactive calls. The rule behind the calls is not given here.

Key:
[1] = molecular target: D(1A) dopamine receptor (Rattus norvegicus, UniProt P18901); assay: Displacement of [3H]SCH23390 from dopamine D1 receptor in Wistar rat striatal membrane by liquid scintillation counting; assay type: cell membranes, Striatum
Procedure, shortened: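 Female Wistar rat striatum homogenized in 50 mM Tris-HCl pH 7.4, then washed twice at 49,000g. Membranes were resuspended in Tris-ions buffer (NaCl, CaCl2, KCl, MgCl2, 0.1% ascorbate). [3H]-SCH23390 displacement was read by filtration and scintillation counting. Ki was derived using KD 0.36 nM; 3–6 independent runs in duplicate, mean SEM.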

[2] = molecular target: D(2) dopamine receptor (Rattus norvegicus, UniProt P61169); assay: Displacement of [3H]raclopride from dopamine D2 receptor in Wistar rat striatal membrane by liquid scintillation counting; assay type: cell membranes, Striatum
Procedure, shortened: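 Striata from female Wistar rats (200–220 g) were homogenized in 50 mM Tris-HCl (pH 7.4) and centrifuged twice at 49,000g for 15 min at 4 °C. Membranes were resuspended in Tris buffer containing 120 mM NaCl, 2 mM CaCl₂, 5 mM KCl, 1 mM MgCl₂ and 0.1% ascorbic acid (pH 7.4). Samples were filtered, washed with cold buffer and counted by scintillation. Ki was derived using a [³H]raclopride KD of 1,25 nM, from 3–6 determinations run in duplicate.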

[3] = species: Rattus norvegicus; assay: Selectivity for Wistar rat dopamine D2 receptor over Wistar rat dopamine D1 receptor
[4] = molecular target: Sodium-dependent dopamine transporter (Rattus norvegicus) (UniProt P23977); assay: Inhibition of DAT in Wistar rat striatal synaptosomes at 100 uM by [3H]dopamine uptake assay; assay type: subcellular; conditions: Brain
Procedure, shortened: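 Synaptosomes were prepared from female Wistar rat striatum at 0–4 °C. Tissue was homogenized in 0.32 M sucrose, spun twice at 1000g for 10 min, and the pooled supernatants were spun at 16,000g for 30 min. The pellet was taken up in Krebs medium (pH 7.6, with glucose). Samples were preincubated for 10 min at 37 °C with pargyline, then given 0.5 nM final [³H]dopamine for 10 min. Uptake was stopped by ice-cold dilution and rapid fiberglass filtration.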

[5] = test system: Mus musculus; assay: Antidepressant-like activity in NMRI mouse assessed as increase in locomotor activity at 0.01 mg/kg, ip after 6 mins by photoelectronic actimeter method; assay type: functional; conditions: route intraperitoneal
Procedure, shortened: (§1)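 Naive male NMRI mice (25–30 g), n = 10/group; single ip injection (10 mL/kg, saline vehicle) 30 min before test, during the dark phase. Photoelectronic actimeter with two perpendicular infrared beams; beam crossings counted cumulatively at 6-min intervals over a 30-min session. Vs vehicle by ANOVA and Fisher PLSD; mean SD.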

[6] = test system: Mus musculus; assay: Antidepressant-like activity in NMRI mouse assessed as increase in locomotor activity at 0.01 mg/kg, ip after 12 mins by photoelectronic actimeter method; assay type: functional; conditions: route intraperitoneal; procedure, shortened: as §1
[7] = test system: Mus musculus; assay: Antidepressant-like activity in NMRI mouse assessed as increase in locomotor activity at 0.01 mg/kg, ip after 18 mins by photoelectronic actimeter method; assay type: functional; conditions: route intraperitoneal; procedure, shortened: as §1
[8] = test system: Mus musculus; assay: Antidepressant-like activity in NMRI mouse assessed as increase in locomotor activity at 0.01 mg/kg, ip after 24 mins by photoelectronic actimeter method; assay type: functional; conditions: route intraperitoneal; procedure, shortened: as §1
[9] = test system: Mus musculus; assay: Antidepressant-like activity in NMRI mouse assessed as increase in locomotor activity at 0.01 mg/kg, ip after 30 mins by photoelectronic actimeter method; assay type: functional; conditions: route intraperitoneal; procedure, shortened: as §1
[10] = test system: Mus musculus; assay: Antidepressant-like activity in NMRI mouse assessed as increase in locomotor activity at 0.04 mg/kg, ip after 6 mins by photoelectronic actimeter method; assay type: functional; conditions: route intraperitoneal; procedure, shortened: as §1
[11] = test system: Mus musculus; assay: Antidepressant-like activity in NMRI mouse assessed as increase in locomotor activity at 0.04 mg/kg, ip after 12 mins by photoelectronic actimeter method; assay type: functional; conditions: route intraperitoneal; procedure, shortened: as §1
[12] = test system: Mus musculus; assay: Antidepressant-like activity in NMRI mouse assessed as increase in locomotor activity at 0.04 mg/kg, ip after 18 mins by photoelectronic actimeter method; assay type: functional; conditions: route intraperitoneal; procedure, shortened: as §1
[13] = test system: Mus musculus; assay: Antidepressant-like activity in NMRI mouse assessed as increase in locomotor activity at 0.04 mg/kg, ip after 24 mins by photoelectronic actimeter method; assay type: functional; conditions: route intraperitoneal; procedure, shortened: as §1
[14] = test system: Mus musculus; assay: Antidepressant-like activity in NMRI mouse assessed as increase in locomotor activity at 0.04 mg/kg, ip after 30 mins by photoelectronic actimeter method; assay type: functional; conditions: route intraperitoneal; procedure, shortened: as §1
[15] = test system: Mus musculus; assay: Antidepressant-like activity in NMRI mouse assessed as increase in locomotor activity at 0.2 mg/kg, ip after 6 mins by photoelectronic actimeter method; assay type: functional; conditions: route intraperitoneal; procedure, shortened: as §1
[16] = test system: Mus musculus; assay: Antidepressant-like activity in NMRI mouse assessed as increase in locomotor activity at 0.2 mg/kg, ip after 12 mins by photoelectronic actimeter method; assay type: functional; conditions: route intraperitoneal; procedure, shortened: as §1
[17] = test system: Mus musculus; assay: Antidepressant-like activity in NMRI mouse assessed as increase in locomotor activity at 0.2 mg/kg, ip after 18 mins by photoelectronic actimeter method; assay type: functional; conditions: route intraperitoneal; procedure, shortened: as §1
[18] = test system: Mus musculus; assay: Antidepressant-like activity in NMRI mouse assessed as increase in locomotor activity at 0.2 mg/kg, ip after 24 mins by photoelectronic actimeter method; assay type: functional; conditions: route intraperitoneal; procedure, shortened: as §1
[19] = test system: Mus musculus; assay: Antidepressant-like activity in NMRI mouse assessed as increase in locomotor activity at 0.2 mg/kg, ip after 30 mins by photoelectronic actimeter method; assay type: functional; conditions: route intraperitoneal; procedure, shortened: as §1
[20] = test system: Mus musculus; assay: Antidepressant-like activity in NMRI mouse assessed as increase in locomotor activity at 1 mg/kg, ip after 6 mins by photoelectronic actimeter method; assay type: functional; conditions: route intraperitoneal; procedure, shortened: as §1
[21] = test system: Mus musculus; assay: Antidepressant-like activity in NMRI mouse assessed as increase in locomotor activity at 1 mg/kg, ip after 12 mins by photoelectronic actimeter method; assay type: functional; conditions: route intraperitoneal; procedure, shortened: as §1
[22] = test system: Mus musculus; assay: Antidepressant-like activity in NMRI mouse assessed as increase in locomotor activity at 1 mg/kg, ip after 18 mins by photoelectronic actimeter method; assay type: functional; conditions: route intraperitoneal; procedure, shortened: as §1
[23] = test system: Mus musculus; assay: Antidepressant-like activity in NMRI mouse assessed as increase in locomotor activity at 1 mg/kg, ip after 24 mins by photoelectronic actimeter method; assay type: functional; conditions: route intraperitoneal; procedure, shortened: as §1
[24] = test system: Mus musculus; assay: Antidepressant-like activity in NMRI mouse assessed as increase in locomotor activity at 1 mg/kg, ip after 30 mins by photoelectronic actimeter method; assay type: functional; conditions: route intraperitoneal; procedure, shortened: as §1
[25] = test system: Mus musculus; assay: Antidepressant-like activity in NMRI mouse assessed as increase in locomotor activity at 5 mg/kg, ip after 6 mins by photoelectronic actimeter method; assay type: functional; conditions: route intraperitoneal; procedure, shortened: as §1
[26] = test system: Mus musculus; assay: Antidepressant-like activity in NMRI mouse assessed as increase in locomotor activity at 5 mg/kg, ip after 12 mins by photoelectronic actimeter method; assay type: functional; conditions: route intraperitoneal; procedure, shortened: as §1
[27] = test system: Mus musculus; assay: Antidepressant-like activity in NMRI mouse assessed as increase in locomotor activity at 5 mg/kg, ip after 18 mins by photoelectronic actimeter method; assay type: functional; conditions: route intraperitoneal; procedure, shortened: as §1
[28] = test system: Mus musculus; assay: Antidepressant-like activity in NMRI mouse assessed as increase in locomotor activity at 5 mg/kg, ip after 24 mins by photoelectronic actimeter method; assay type: functional; conditions: route intraperitoneal; procedure, shortened: as §1
[29] = test system: Mus musculus; assay: Antidepressant-like activity in NMRI mouse assessed as increase in locomotor activity at 5 mg/kg, ip after 30 mins by photoelectronic actimeter method; assay type: functional; conditions: route intraperitoneal; procedure, shortened: as §1
[30] = test system: Mus musculus; assay: Antidepressant-like activity in NMRI mouse assessed as increase in locomotor activity at 25 mg/kg, ip after 6 mins by photoelectronic actimeter method; assay type: functional; conditions: route intraperitoneal; procedure, shortened: as §1
[31] = test system: Mus musculus; assay: Antidepressant-like activity in NMRI mouse assessed as increase in locomotor activity at 25 mg/kg, ip after 12 mins by photoelectronic actimeter method; assay type: functional; conditions: route intraperitoneal; procedure, shortened: as §1
[32] = test system: Mus musculus; assay: Antidepressant-like activity in NMRI mouse assessed as increase in locomotor activity at 25 mg/kg, ip after 18 mins by photoelectronic actimeter method; assay type: functional; conditions: route intraperitoneal; procedure, shortened: as §1
[33] = test system: Mus musculus; assay: Antidepressant-like activity in NMRI mouse assessed as increase in locomotor activity at 25 mg/kg, ip after 24 mins by photoelectronic actimeter method; assay type: functional; conditions: route intraperitoneal; procedure, shortened: as §1
[34] = test system: Mus musculus; assay: Antidepressant-like activity in NMRI mouse assessed as increase in locomotor activity at 25 mg/kg, ip after 30 mins by photoelectronic actimeter method; assay type: functional; conditions: route intraperitoneal; procedure, shortened: as §1
[35] = test system: Mus musculus; assay: Antidepressant-like activity in NMRI mouse assessed as increase in locomotor activity at 0.2 mg/kg, ip by photoelectronic actimeter method in presence of D2 receptor antagonist haloperidol; assay type: functional, organism-based; design: dose 0.2 mg/kg
Procedure, shortened: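 Male NMRI mice, n = 10/group. Haloperidol 0.03 mg/kg sc given just before ip test compound (0.2 mg/kg) or saline, 30 min before testing. Spontaneous locomotion was counted as infrared beam crossings in a photoelectric actimeter over 30 min. Groups were compared by Fisher PLSD; mean SD.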

[36] = test system: Mus musculus; assay: Antidepressant-like activity in NMRI mouse assessed as reduction in immobility time at 0.01 mg/kg, ip by forced swimming test; assay type: functional, organism-based; design: dose 0.01 mg/kg
Procedure, shortened: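 Male NMRI mice, 10/group, not pre-tested; ip dosing in saline 30 min before test. Each mouse swam 6 min in a cylinder (12 cm diameter, 13 cm water, 23–24 °C). Immobility was scored over the last 4 min after a 2-min delay. Imipramine 16 mg/kg was the reference. Analysis by ANOVA with Fisher PLSD.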

[37] = test system: Mus musculus; assay: Antidepressant-like activity in NMRI mouse assessed as reduction in immobility time at 0.01 mg/kg, ip by forced swimming test in presence of D2 receptor antagonist haloperidol; assay type: functional, organism-based; design: dose 0.01 mg/kg
Procedure, shortened: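 Male NMRI mice, 10/group. Haloperidol 0.03 mg/kg sc was injected just before ip test compound, 30 min before a 6-min forced swim (water 23–24 °C, depth 13 cm). Immobility was measured during the final 4 min. Analysis by ANOVA with Fisher PLSD.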

Chain of Sodium-dependent dopamine transporter (Rattus norvegicus) (P23977 whole entry): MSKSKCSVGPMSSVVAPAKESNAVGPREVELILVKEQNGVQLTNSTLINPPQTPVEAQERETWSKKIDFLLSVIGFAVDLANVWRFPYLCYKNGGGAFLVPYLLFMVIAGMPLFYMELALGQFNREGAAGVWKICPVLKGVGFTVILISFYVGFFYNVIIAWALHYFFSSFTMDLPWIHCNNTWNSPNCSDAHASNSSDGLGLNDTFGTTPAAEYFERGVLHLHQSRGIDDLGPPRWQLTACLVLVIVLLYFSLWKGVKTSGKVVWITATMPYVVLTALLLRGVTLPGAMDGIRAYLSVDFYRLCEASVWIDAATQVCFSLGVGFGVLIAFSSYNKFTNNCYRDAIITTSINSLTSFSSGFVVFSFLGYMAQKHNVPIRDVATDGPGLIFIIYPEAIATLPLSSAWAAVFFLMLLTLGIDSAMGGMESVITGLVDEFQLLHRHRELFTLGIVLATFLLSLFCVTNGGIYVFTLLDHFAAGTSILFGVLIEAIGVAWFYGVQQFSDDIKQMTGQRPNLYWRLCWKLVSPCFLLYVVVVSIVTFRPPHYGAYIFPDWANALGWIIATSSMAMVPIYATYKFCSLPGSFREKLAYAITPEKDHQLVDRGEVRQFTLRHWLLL
Chain of D(1A) dopamine receptor (P18901 whole entry): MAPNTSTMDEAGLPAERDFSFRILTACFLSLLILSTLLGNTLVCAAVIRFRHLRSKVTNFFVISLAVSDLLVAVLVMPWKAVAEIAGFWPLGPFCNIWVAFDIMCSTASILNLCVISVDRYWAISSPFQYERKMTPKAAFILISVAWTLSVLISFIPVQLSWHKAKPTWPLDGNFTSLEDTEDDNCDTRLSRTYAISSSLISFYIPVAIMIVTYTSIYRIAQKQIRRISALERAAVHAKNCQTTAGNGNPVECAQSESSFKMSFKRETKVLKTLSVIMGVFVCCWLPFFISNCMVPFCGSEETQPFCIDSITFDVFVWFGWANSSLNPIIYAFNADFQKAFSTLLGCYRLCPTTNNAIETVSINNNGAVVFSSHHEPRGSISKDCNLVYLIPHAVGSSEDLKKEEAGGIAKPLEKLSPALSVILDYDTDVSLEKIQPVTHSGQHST
Chain of D(2) dopamine receptor (P61169 whole entry): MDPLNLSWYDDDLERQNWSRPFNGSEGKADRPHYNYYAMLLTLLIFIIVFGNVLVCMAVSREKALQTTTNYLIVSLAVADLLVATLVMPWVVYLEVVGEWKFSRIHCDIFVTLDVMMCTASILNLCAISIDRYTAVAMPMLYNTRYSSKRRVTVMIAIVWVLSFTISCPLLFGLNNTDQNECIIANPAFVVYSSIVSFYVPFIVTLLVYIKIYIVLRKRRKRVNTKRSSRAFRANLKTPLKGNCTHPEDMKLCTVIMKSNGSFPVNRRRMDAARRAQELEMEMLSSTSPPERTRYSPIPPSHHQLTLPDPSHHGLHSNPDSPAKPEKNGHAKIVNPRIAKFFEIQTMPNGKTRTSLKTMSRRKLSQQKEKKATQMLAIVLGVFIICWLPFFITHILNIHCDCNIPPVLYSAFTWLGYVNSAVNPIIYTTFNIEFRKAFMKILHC

SMILES: CCCCC1NCCc2cc(Cl)c(O)cc21 (configuration not stated)
Ki [1]: 1.21 µM
Ki ([2]; read-out: Ki): 0.091 µM
fold change (FC) [3]: 17
Activity [4]: inactive

Ki [1]: 0.111 µM
Ki ([2]; read-out: pKi (converted)): 0.207 µM
fold change (FC) [3]: 0.6
Activity [4]: inactive
SMILES: CN1CCc2cc(Cl)c(O)cc2C1Cc1ccccc1 (configuration not stated)

SMILES: CCCCC1NCCc2cc(O)c(Cl)cc21 (configuration not stated)
Ki [1]: 3.23 µM
Ki ([2]; read-out: pKi (converted)): 0.0603 µM
fold change (FC) [3]: 49
Activity [4]: inactive
Activity [5]: 72
Activity [6]: 105
Activity [7]: 133
Activity [8]: 147
Activity [9]: 153
Activity [10]: 102
Activity [11]: 142
Activity [12]: 170
Activity [13]: 185
Activity [14]: 200
Activity [15]: 115
Activity [16]: 186
Activity [17]: 219
Activity [18]: 255
Activity [19]: 277
Activity [20]: 122
Activity [21]: 200
Activity [22]: 257
Activity [23]: 307
Activity [24]: 340
Activity [25]: 153
Activity [26]: 276
Activity [27]: 345
Activity [28]: 411
Activity [29]: 464
Activity [30]: 170
Activity [31]: 260
Activity [32]: 319
Activity [33]: 367
Activity [34]: 426
Activity [35]: inactive
Activity [36]: Active
Activity [37]: inactive

SMILES: CCCCC1c2cc(O)c(Cl)cc2CCN1C (configuration not stated)
Ki [1]: 1.14 µM
Ki ([2]; read-out: pKi (converted)): 0.395 µM
fold change (FC) [3]: 2.3
Activity [4]: inactive

Ki [1]: 0.815 µM
Ki ([2]; read-out: pKi (converted)): 2.14 µM
fold change (FC) [3]: 0.3
Activity [4]: inactive
SMILES: COc1cc2c(cc1Cl)CCN(C)C2c1ccccc1 (configuration not stated)

Ki [1]: 2.36 µM
Ki ([2]; read-out: pKi (converted)): 0.968 µM
fold change (FC) [3]: 5
Activity [4]: inactive
SMILES: COc1cc2c(cc1Cl)CCNC2Cc1ccccc1 (configuration not stated)

fold change (FC) [3]: 20
SMILES: O=C(CCCN1CCC(O)(c2ccc(Cl)cc2)CC1)c1ccc(F)cc1

Ki [1]: 6 µM
Ki ([2]; read-out: pKi (converted)): 6.14 µM
fold change (FC) [3]: 1.2
Activity [4]: inactive
SMILES: COc1cc2c(cc1Cl)CCNC2c1ccccc1 (configuration not stated)
